# Results from ChEMBL document CHEMBL3112476, “Inhibition of IκB kinase-β and IκB kinase-α by heterocyclic adamantyl arotinoids” (Bioorg Med Chem, 2014).
# Columns and labels:
# [1] = target: T1, Retinoic acid receptor alpha (Homo sapiens) (UniProt P10276); experiment: Agonist activity at Gal4-fused RARalpha (unknown origin) transfected in HEK293 cells assessed as induction of transcriptional activity at 4 uM after 6 hrs by luciferase/beta-galactosidase reporter gene assay relative to control; format: cell-based
# T1 sequence (whole entry): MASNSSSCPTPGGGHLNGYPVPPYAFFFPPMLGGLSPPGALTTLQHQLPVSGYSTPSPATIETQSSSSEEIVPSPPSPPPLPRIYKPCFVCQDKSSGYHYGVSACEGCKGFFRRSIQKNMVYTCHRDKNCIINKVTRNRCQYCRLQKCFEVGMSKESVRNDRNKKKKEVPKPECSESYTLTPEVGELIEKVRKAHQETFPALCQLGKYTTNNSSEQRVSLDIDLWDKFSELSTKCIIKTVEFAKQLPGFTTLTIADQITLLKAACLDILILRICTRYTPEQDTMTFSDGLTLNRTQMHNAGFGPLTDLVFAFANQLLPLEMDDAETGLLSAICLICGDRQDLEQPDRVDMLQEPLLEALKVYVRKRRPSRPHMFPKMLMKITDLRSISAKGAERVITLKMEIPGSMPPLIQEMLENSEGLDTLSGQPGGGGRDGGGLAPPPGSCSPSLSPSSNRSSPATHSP
# Method in brief: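 Gal4-RARα or Gal4-RXRα (10 ng) plus 2 ng β-galactosidase vector, calcium phosphate transfection into HEK-293 cells carrying a 5×UAS luciferase reporter. After 16 h, cells were washed and given 5% charcoal-treated FBS medium, then rested 2 h. Stimulation was with 4 µM compound or 0.1% DMSO; controls were 1 µM atRA (RARα) or 1 µM CD3254 (RXRα). Harvest was at 6 h (RARα) or 24 h (RXRα). Luciferase/β-gal ratio was expressed as fold over unstimulated cells. Data: 2 experiments, triplicate.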
# [2] = target: T2, Inhibitor of nuclear factor kappa-B kinase subunit epsilon (Homo sapiens) (UniProt Q14164); experiment: Inhibition of recombinant IKKepsilon (unknown origin) using ulight-rpS6 as substrate at 20 uM after 2 hrs by LANCE ultra TR-FRET assay relative to control
# T2 sequence (whole entry): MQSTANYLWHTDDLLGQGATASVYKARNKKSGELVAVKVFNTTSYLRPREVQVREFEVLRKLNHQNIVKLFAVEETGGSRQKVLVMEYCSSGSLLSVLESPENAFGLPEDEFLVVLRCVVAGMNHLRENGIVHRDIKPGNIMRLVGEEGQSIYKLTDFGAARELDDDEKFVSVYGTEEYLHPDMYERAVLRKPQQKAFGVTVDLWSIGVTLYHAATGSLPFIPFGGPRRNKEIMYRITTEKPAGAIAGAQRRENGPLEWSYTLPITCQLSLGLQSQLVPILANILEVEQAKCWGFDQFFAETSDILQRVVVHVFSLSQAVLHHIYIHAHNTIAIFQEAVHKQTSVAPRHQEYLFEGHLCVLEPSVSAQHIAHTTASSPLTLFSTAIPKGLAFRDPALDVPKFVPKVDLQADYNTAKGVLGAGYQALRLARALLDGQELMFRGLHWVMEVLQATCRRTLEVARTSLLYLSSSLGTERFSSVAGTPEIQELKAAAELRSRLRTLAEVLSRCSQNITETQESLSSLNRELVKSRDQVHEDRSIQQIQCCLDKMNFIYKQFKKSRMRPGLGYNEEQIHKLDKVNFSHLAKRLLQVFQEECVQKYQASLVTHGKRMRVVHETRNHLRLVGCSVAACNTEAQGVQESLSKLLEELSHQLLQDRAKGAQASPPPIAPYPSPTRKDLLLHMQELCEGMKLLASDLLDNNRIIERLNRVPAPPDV
# [3] = Cytotoxicity against human Jurkat T cells assessed as cell viability after 24 hrs by CellTiter-Glo assay; format: functional, cell-based
# Method in brief: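 Jurkat cells were seeded the day before treatment in RPMI with 0.5% FBS (10,000 cells/well). They were treated in triplicate across an 8-point dose series starting at 10 µM, with DMSO ≤0.1% as solvent control. ATP was measured by CellTiter-Glo luminescence after 24 h; a time-0 reading separated cytostatic from cytotoxic effects. IC50 was fitted from the curve.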
# [4] = target: T3, Inhibitor of nuclear factor kappa-B kinase subunit beta (Homo sapiens, UniProt O14920); experiment: Inhibition of recombinant IKKbeta (unknown origin) using ulight-IkappaomegaBalpha as substrate after 1 hr by LANCE ultra TR-FRET assay
# T3 sequence (O14920 whole entry): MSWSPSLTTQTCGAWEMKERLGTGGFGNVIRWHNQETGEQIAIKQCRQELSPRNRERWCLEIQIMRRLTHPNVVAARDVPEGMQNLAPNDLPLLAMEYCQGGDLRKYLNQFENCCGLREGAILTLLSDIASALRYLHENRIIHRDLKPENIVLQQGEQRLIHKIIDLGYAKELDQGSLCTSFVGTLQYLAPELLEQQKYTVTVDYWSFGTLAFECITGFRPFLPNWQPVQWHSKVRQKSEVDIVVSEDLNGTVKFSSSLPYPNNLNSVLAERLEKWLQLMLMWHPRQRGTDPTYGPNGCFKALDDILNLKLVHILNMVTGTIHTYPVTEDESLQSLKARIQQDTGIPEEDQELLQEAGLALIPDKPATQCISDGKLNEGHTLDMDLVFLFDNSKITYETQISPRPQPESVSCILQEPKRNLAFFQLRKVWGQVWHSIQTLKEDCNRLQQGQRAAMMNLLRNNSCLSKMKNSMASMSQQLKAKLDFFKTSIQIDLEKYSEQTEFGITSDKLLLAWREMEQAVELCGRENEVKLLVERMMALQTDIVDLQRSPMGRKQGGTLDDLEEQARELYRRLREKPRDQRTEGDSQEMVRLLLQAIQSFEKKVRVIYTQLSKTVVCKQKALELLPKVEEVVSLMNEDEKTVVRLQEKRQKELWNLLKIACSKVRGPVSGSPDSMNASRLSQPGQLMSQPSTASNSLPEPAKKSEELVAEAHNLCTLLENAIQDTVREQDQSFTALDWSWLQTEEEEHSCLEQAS
fold change (FC) [1],inhibition [2] [%],IC50 [4] [µM],Compound,IC50 [3] [µM]
1.3,0,–,COCCOCOc1cc(C)c(-c2ccc(CC(=O)O)cc2Cl)cc1C12CC3CC(CC(C3)C1)C2,–
–,7.8,–,COc1nc(/C=C/C(=O)O)cnc1-c1ccc(O)c(C23CC4CC(CC(C4)C2)C3)c1,5.01
1.1,9.4,–,COCCOCOc1ccc(-c2ncc(/C=C/C(=O)O)nc2OC)cc1C12CC3CC(CC(C3)C1)C2,–
–,8.5,–,Cc1cc(O)c(C23CC4CC(CC(C4)C2)C3)cc1-c1ccc(CC(=O)O)cc1Cl,3.98
1.1,18.8,–,COCCOCOc1ccc(-c2ncc(-c3ccc(C(=O)O)cc3)nc2OC)cc1C12CC3CC(CC(C3)C1)C2,–
1.2,25.3,5.16,COCCOCOc1ccc(-c2ncc(-c3ccc(C(=O)O)cc3)s2)cc1C12CC3CC(CC(C3)C1)C2,–
1,0,–,Cc1cc(O)c(C23CC4CC(CC(C4)C2)C3)cc1-c1ncc(/C=C/C(=O)O)s1,–
–,0,4.78,Cc1cc(O)c(C23CC4CC(CC(C4)C2)C3)cc1-c1ncc(-c2ccc(C(=O)O)cc2)s1,4.4
–,11.9,–,Cc1cc(O)c(C23CC4CC(CC(C4)C2)C3)cc1-c1ccc(/C=C/C(=O)O)cc1Cl,4.04
–,6.7,–,COc1nc(/C=C/C(=O)O)cnc1-c1cc(C23CC4CC(CC(C4)C2)C3)c(O)cc1C,5.38
1.1,0,–,O=C(O)/C=C/c1cnc(-c2ccc(O)c(C34CC5CC(CC(C5)C3)C4)c2)s1,–
1,14.3,–,COCCOCOc1ccc(-c2ncc(/C=C/C(=O)O)s2)cc1C12CC3CC(CC(C3)C1)C2,–
1.9,11.1,–,COCCOCOc1cc(C)c(-c2ncc(/C=C/C(=O)O)s2)cc1C12CC3CC(CC(C3)C1)C2,–
–,13.7,7.06,COCCOCOc1cc(C)c(-c2ccc3cc(C(=O)O)ccc3c2Cl)cc1C12CC3CC(CC(C3)C1)C2,5.62
1.8,2.9,–,COCCOCOc1cc(C)c(-c2ccc(/C=C/C(=O)O)cc2Cl)cc1C12CC3CC(CC(C3)C1)C2,–
1.9,26.1,7.81,COc1nc(-c2ccc(C(=O)O)cc2)cnc1-c1ccc(O)c(C23CC4CC(CC(C4)C2)C3)c1,3.13
0.8,5.9,–,COCCOCOc1cc(C)c(-c2ncc(/C=C/C(=O)O)nc2OC)cc1C12CC3CC(CC(C3)C1)C2,–
–,41.5,4.75,Cc1cc(O)c(C23CC4CC(CC(C4)C2)C3)cc1-c1ccc2cc(C(=O)O)ccc2c1Cl,2.19
–,11.6,3.37,O=C(O)c1ccc(-c2cnc(-c3ccc(O)c(C45CC6CC(CC(C6)C4)C5)c3)s2)cc1,2.24
–,17,4.43,COCCOCOc1cc(C)c(-c2ncc(-c3ccc(C(=O)O)cc3)s2)cc1C12CC3CC(CC(C3)C1)C2,5.71
–,5.2,–,CC(=O)NCCCOc1cc(/C=C/C(=O)O)ccc1-c1cc(C23CC4CC(CC(C4)C2)C3)c(O)cc1C,2.61
